“And” between values parts separate entries of the source, which are not always exact repeats. Equal values may be shown once.
What was measured:
Cannabinoid receptor 1 [1] = target: T1, Cannabinoid receptor 1 (Homo sapiens, UniProt P21554); assay: Antagonist activity at recombinant human CB1 receptor expressed in HEK293 cell membranes assessed as inhibition of CP55940-induced [35S]GTPgammaS binding preincubated for 1 hr followed by CP55940 addition and subsequent incubation with [35S]GTPgammaS measured after 30 mins by scintillation spectrometry
T1 sequence (P21554 whole entry): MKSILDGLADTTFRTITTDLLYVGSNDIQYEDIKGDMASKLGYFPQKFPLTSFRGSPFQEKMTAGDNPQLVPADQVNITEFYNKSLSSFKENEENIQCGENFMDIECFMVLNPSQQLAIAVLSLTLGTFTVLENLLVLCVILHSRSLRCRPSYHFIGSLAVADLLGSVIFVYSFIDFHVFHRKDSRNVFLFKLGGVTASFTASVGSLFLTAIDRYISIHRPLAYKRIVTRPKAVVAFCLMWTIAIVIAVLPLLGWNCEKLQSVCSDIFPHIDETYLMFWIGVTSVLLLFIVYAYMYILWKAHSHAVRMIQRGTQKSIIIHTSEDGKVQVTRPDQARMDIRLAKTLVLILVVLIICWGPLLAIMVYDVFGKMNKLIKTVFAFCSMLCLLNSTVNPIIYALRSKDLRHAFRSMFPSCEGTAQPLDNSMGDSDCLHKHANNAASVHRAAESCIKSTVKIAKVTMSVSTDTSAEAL
Procedure, shortened: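 Antagonism was measured by [35S]GTPγS binding at 30 °C on membranes of HEK-293 cells stably expressing recombinant human CB1.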

Cannabinoid receptor 1 [2] = target: T1, Cannabinoid receptor 1; assay: Displacement of [3H]CP55940 from recombinant human CB1 receptor expressed in beta-galactosidase expressing CHOK1 cell membranes after 60 mins by scintillation spectrometry

Cc1c(C(=O)N[C@@H]2CCCC[C@@H]2O)nc(-c2ccc(Cl)cc2Cl)n1-c1ccc(OS(=O)(=O)CCC(F)(F)F)cc1
IC50 (Cannabinoid receptor 1 [1]): 1.58 nM

Cc1c(C(=O)N[C@@H]2CCCC[C@@H]2N(C)C)nc(-c2ccc(Cl)cc2Cl)n1-c1ccc(OS(=O)(=O)CCC(F)(F)F)cc1
Ki (Cannabinoid receptor 1 [2]): 2.5 nM | IC50 (Cannabinoid receptor 1 [1]): 79 nM and 83 nM

Cc1c(C(=O)NN2CCCCC2)nc(-c2ccc(Cl)cc2Cl)n1-c1ccc(OCCC(F)(F)F)cc1
Ki (Cannabinoid receptor 1 [2]): 0.794 nM | IC50 (Cannabinoid receptor 1 [1]): 5.01 nM

Cc1c(C(=O)NN2CCCCC2)nc(-c2ccc(Cl)cc2Cl)n1-c1ccc(OCCCC(F)(F)F)cc1
Ki (Cannabinoid receptor 1 [2]): 0.2 nM

CCCCS(=O)(=O)Oc1ccc(-n2c(-c3ccc(Cl)cc3Cl)nc(C(=O)NN3CCCCC3)c2C)cc1
Ki (Cannabinoid receptor 1 [2]): 0.126 nM

Cc1c(C(=O)NN2CCCCC2)nc(-c2ccc(Cl)cc2Cl)n1-c1ccc(OS(=O)(=O)CCCC(F)(F)F)cc1
Ki (Cannabinoid receptor 1 [2]): 0.1 nM

Cc1c(C(=O)N[C@H]2CCC[C@H](O)C2)nc(-c2ccc(Cl)cc2Cl)n1-c1ccc(OS(=O)(=O)CCC(F)(F)F)cc1
IC50 (Cannabinoid receptor 1 [1]): 1.26 nM

Cc1c(C(=O)N[C@@H]2CCCC[C@H]2O)nc(-c2ccc(Cl)cc2Cl)n1-c1ccc(OS(=O)(=O)CCC(F)(F)F)cc1
Ki (Cannabinoid receptor 1 [2]): 0.2 nM

Cc1c(C(=O)N[C@H]2CCCC[C@H]2N)nc(-c2ccc(Cl)cc2Cl)n1-c1ccc(OS(=O)(=O)CCC(F)(F)F)cc1
Ki (Cannabinoid receptor 1 [2]): 0.316 nM | IC50 (Cannabinoid receptor 1 [1]): 6.3 nM

Cc1c(C(=O)Nc2ccc(F)nc2)nc(-c2ccc(Cl)cc2Cl)n1-c1ccc(OS(=O)(=O)CCC(F)(F)F)cc1
Ki (Cannabinoid receptor 1 [2]): 0.1 nM

Cc1c(C(=O)Nc2ccc(C(F)(F)F)cn2)nc(-c2ccc(Cl)cc2Cl)n1-c1ccc(OS(=O)(=O)CCC(F)(F)F)cc1
Ki (Cannabinoid receptor 1 [2]): 0.126 nM

Cc1c(C(=O)NN2CCCCC2)nc(-c2ccc(Cl)cc2Cl)n1-c1ccc(OS(=O)(=O)CCC(C)(C)C)cc1
Ki (Cannabinoid receptor 1 [2]): 0.501 nM | IC50 (Cannabinoid receptor 1 [1]): 2 nM

Cc1c(C(=O)NN2CCCCC2)nc(-c2ccc(Cl)cc2Cl)n1-c1ccc(OS(=O)(=O)CCC(F)(F)F)cc1
Ki (Cannabinoid receptor 1 [2]): 0.126 nM

— BindingDB's records for doi:10.1021/acs.jmedchem.7b00861 (Leiden University, 2017)
